Assay results reported in PubChem BioAssay AID624466 (The Scripps Research Institute Molecular Screening Center, 2012).
The whole screen tested about 360,000 compounds, of which about 5,400 (1.5%) were called active. The full list was thinned out, with actives kept by preference. Unmarked numbers belong to inactive results.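 Rule for the calls: active = inhibition above a per-plate cutoff, the mean inhibition of test compounds on that plate plus 3 SD (cut at about 49% in these data); inactive = the rest.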

Each compound was assayed against Trace amine-associated receptor 1 (Homo sapiens) (UniProt Q96RJ0) (assay: blockers of beta-PEA-driven TAAR1 calcium signal – Fluo-8 calcium fluorescence, CHO RD-HGA16 cells, primary screen (AID 624466;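 note: 0% = DMSO plus EC80 beta-PEA response and 100% = DMSO alone without agonist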)). Settings: CHO RD-HGA16 TAAR1, Fluo-8 calcium fluorescence, antagonist; at 3 µM; stronger effect = higher value.
Trace amine-associated receptor 1 (Homo sapiens), sequence (Q96RJ0 whole entry, looked up): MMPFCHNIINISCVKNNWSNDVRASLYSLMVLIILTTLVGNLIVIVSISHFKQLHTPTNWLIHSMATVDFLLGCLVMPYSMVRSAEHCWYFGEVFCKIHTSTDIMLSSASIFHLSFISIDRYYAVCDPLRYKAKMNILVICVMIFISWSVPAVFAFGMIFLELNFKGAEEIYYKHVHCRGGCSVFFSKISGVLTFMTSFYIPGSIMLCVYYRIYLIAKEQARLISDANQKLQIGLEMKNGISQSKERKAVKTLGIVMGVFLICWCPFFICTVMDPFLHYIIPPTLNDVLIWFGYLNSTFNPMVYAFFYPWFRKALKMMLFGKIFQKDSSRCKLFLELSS
How it was run: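 Assay system: CHO-derived RD-HGA16 cells stably expressing human TAAR1 plus Gα16. Timing: 140 s kinetic read after compound, 140 s after agonist. Technique: kinetic Fluo-8 calcium fluorescence measurement. Measure: % inhibition of agonist calcium response.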
`CC(=O)C[C@@H](O)CC(=O)[C@H]1OC(=O)CCCCCCc2ccccc21` was tested, and the inhibition was 6.02%.
For `CCOC(=O)c1sc(=NC(=O)c2ccc(Br)cc2)n(C)c1C`, the inhibition was -21.9%.
`O=c1[nH]c(-c2ccccc2)cn1C1CCN(Cc2ccc(-c3nc4ccc(F)cc4nc3-c3ccccc3)cc2)CC1` showed an inhibition of 9.33%.
Work on `COc1ccc(C(=O)Nc2cc(S(=O)(=O)N3CCCC3)ccc2Cl)cc1` yielded an inhibition of 2.12%.
Compound `CSCCC(NC(=O)COc1ccccc1)C(=O)Nc1ccc(C)cc1` (configuration not stated) has an inhibition of -10.3%.
With `COc1ccc(S(=O)(=O)Nc2ccc3c(c2)C(=O)N([C@H](C)CO)C[C@H](C)[C@@H](CN(C)C)OCCCC[C@H](C)O3)cc1` the inhibition was -3.5%.
Work on `CC(C)C[C@@H]1Cc2[nH][nH]c(=O)c2[C@H](CCc2ccccc2)O1` yielded an inhibition of -21.2%.
Work on `OC(c1cc(Cl)cc(Cl)c1)c1ncc(-c2ccccc2C(F)(F)F)[nH]1` (configuration not stated) yielded an inhibition of 11.8%.
Compound `CSCCC(NC(=O)COc1ccccc1)C(=O)OCc1ccc(Cl)cc1` (configuration not stated) has an inhibition of 22.9%.
`CC(=O)OC[C@@H]1CN(Cc2ccccc2)C[C@H](n2cnc3c(NCc4ccco4)ncnc32)O1` was tested, and the inhibition was -4.46%.
For `COc1ccc(NC(=O)CCS(=O)(=O)c2cc3c(cc2Cl)NC(=O)CO3)cc1OC`, the inhibition was -9.29%.
With `O=C1C=C(c2ccc(Cl)cc2)C(=O)N1Nc1ccccc1` the inhibition was 74.6% (active).
`COC(=O)c1cc(NC(=O)c2cccnc2)ccc1N1CCOCC1` gave an inhibition of -22%.
`Cc1ccc2nc(SCC(=O)Nc3cccc4ccccc34)nc(=O)n2c1` showed an inhibition of -20.9%.
Work on `CCN(CC)Cc1c(C(=O)N/N=C/c2cccc(OCc3ccc(F)cc3)c2)nnn1-c1nonc1N` yielded an inhibition of -24.4%.
`Cc1cccc(C(=O)OCC(=O)Nc2sccc2C(N)=O)c1C` gave an inhibition of -21.5%.
In the case of `Cc1noc(C)c1S(=O)(=O)N(CC(=O)NCc1ccc(Cl)cc1)c1ccc2c(c1)OCO2`, the inhibition is reported as -0.54%.
`CC1Cc2[nH][nH]c(=O)c2C(C2CC2)O1` (configuration not stated) was tested, and the inhibition was -0.95%.
Compound `O=C(CCNC(=O)Cn1ccc2ccccc2c1=O)NCCC1=CCCCC1` has an inhibition of -24.7%.
In the case of `COC(=O)C(C(=O)OC)c1ccccc1NS(=O)(=O)c1cccc2ccccc12`, the inhibition is reported as -21.2%.
`O=C(O)c1ccccc1-c1ccccc1C(=O)Nc1nccs1` showed an inhibition of -18.3%.
`CC1(C)CC(=O)C2=C(C1)Nc1cc(C(=O)c3ccccc3)ccc1NC2c1ccccn1` (configuration not stated) was tested, and the inhibition was -12.4%.
For `CCOc1ccc(NC(=O)N2CC=C(n3c(=O)[nH]c4ccccc43)CC2)cc1`, the inhibition was 62% (active).
`COc1ccc(C(=O)Nc2nc(-c3ccc(S(=O)(=O)N4CCOCC4)cc3)cs2)cc1` was tested, and the inhibition was 60.4% (active).
In the case of `Cc1ccnc(N2C(=O)c3ccccc3C2Nc2ccc3c(c2)OCCO3)c1` (configuration not stated), the inhibition is reported as -4.03%.
`COCCNC(=O)CCCN1C(=O)c2ccccc2Sc2ncccc21` showed an inhibition of -9.71%.
For `CSc1ncnc2c1ncn2CCCNCC1CCCCC1`, the inhibition was -17.2%.
For `C=CCC[C@@H](Cc1ccc(F)cc1)C(=O)O[C@H](CNC(=O)[C@H](CC=C)CC(=O)N(CCO)Cc1ccccc1)c1ccccc1`, the inhibition was 75.5% (active).
In the case of `CCOc1ccc(Cn2nnc(C(=O)NCc3ccccc3)c2N)cc1`, the inhibition is reported as 55.6% (active).
Work on `O=C(Nc1c(Cl)c(C2CC2)nn1-c1ccccc1)C(Cl)(Cl)Cl` yielded an inhibition of -12.3%.
Compound `NC(=O)c1nsc(C(=O)N(CC(=O)NCc2ccc(F)cc2)Cc2ccco2)c1N` has an inhibition of 10.2%.
Compound `O=C1Nc2ccccc2C1=NN=Cc1ccco1` has an inhibition of -11.4%.
`COCCCNC(=O)C[C@H]1C[C@@]2(C(=O)OC)C(=C[C@H](C(C)(C)C)O[C@@H]2C)N(Cc2ccc3c(c2)OCO3)C1=O` was tested, and the inhibition was -10.8%.
Compound `CCOc1ccc(Cn2nnc(C(=O)Nc3ccc(OC)cc3OC)c2N)cc1` has an inhibition of -4.89%.
Compound `CCOc1cc(N2CCOCC2)c(OCC)cc1NC(=O)COC(=O)[C@H](Cc1c[nH]c2ccccc12)NC(C)=O` has an inhibition of 22.1%.
Work on `CSc1ccc(S(=O)(=O)N2CCC(C(=O)NCc3ccncc3)CC2)cc1` yielded an inhibition of -9.01%.
`CN(C)C1CN(Cc2cn(Cc3ccccc3)nn2)S(=O)(=O)C1` (configuration not stated) showed an inhibition of -30.8%.
For `Cc1ccc(CN(CC(=O)NC2CCCCC2)C(=O)c2csnn2)cc1`, the inhibition was 10.9%.
Compound `CCc1cccc2c3c([nH]c12)C(CC)(CC(=O)O)OCC3` (configuration not stated) has an inhibition of -11.8%.
`Cc1nn(-c2ccccc2)c(C)c1NC(=O)CCl` was tested, and the inhibition was -8.39%.
`Cc1nc2c(OCc3ccc(Cl)cc3Cl)cccn2c1N(C)CC1CC1` gave an inhibition of 16.7%.
Compound `Cc1[nH]c2ccccc2c1C(=O)c1cc([C@H](NC(=O)OC(C)(C)C)C(C)C)sc1N` has an inhibition of -5.4%.
`COC(=O)Cc1nnn2c1[C@H](C)[C@@H](OC)c1cc(Br)ccc1-2` was tested, and the inhibition was 1.99%.
`CCCCNc1ccc(C(=O)Nc2cccc(C)n2)cc1[N+](=O)[O-]` gave an inhibition of 24.1%.
`COc1ccc(-c2cc(C(F)(F)F)nc(SCCC(=O)NCc3ccco3)n2)cc1` gave an inhibition of -2.48%.
With `COc1ccc2[nH]c3c(c2c1)CCN1C(=O)C(CC(=O)NCCc2ccccn2)C[C@H](C(=O)N2CCOCC2)[C@@]31C` (some centres not stated) the inhibition was 3.09%.
`COC(=O)[C@]1(C)N[C@H](c2ccc(-c3ccc(Cl)c(Cl)c3)cc2)[C@@H]2C(=O)N(C)C(=O)[C@@H]21` showed an inhibition of 20.9%.
Compound `O=S1(=O)CC(N2CCN(CCO)CC2)CN1Cc1cn(Cc2ccc(Cl)cc2)nn1` (configuration not stated) has an inhibition of -8.26%.
`Cc1cc(Nc2ccc(Br)cc2F)n2ncnc2n1` showed an inhibition of -22.8%.
With `CCOC(=O)C1C(c2ccc(OC)c(OC)c2)c2c([nH][nH]c2=O)CC1(C)O` (configuration not stated) the inhibition was 56.8% (active).
`O=C(O)c1ccc(-n2cccc2)cc1O` gave an inhibition of 6.36%.
In the case of `CC(C)C[C@H](NC(=O)CC1CCCC1)C(=O)N1CCC[C@H]1C(=O)NCc1ccccc1`, the inhibition is reported as -24.5%.
For `CCCCNC(=O)Nc1c(C)cc(SC#N)cc1C`, the inhibition was 7.39%.
With `Clc1ccc(Nc2ncnc3c2nnn3Cc2ccccc2)cc1` the inhibition was 59.2% (active).
For `COC(=O)C1(C(=O)OC)C[C@H](c2ccccc2)N(Cc2ccccc2OC)[C@@H]1c1ccccc1`, the inhibition was -23.2%.
For `NC(=O)C1=C[C@H](c2csc3ccccc23)C[C@H](OCc2ccc(CO)cc2)O1`, the inhibition was 49.7% (active).
In the case of `CCOc1ccc(OCc2ccc(C(=O)Nc3cccc(C)n3)o2)cc1`, the inhibition is reported as 16.1%.
`COc1ccc(CCn2c(NN=C3CCCC3)nc3c2c(=O)[nH]c(=O)n3C)cc1` showed an inhibition of -23.8%.
`O=C(NCCc1ccc(F)cc1)c1ccc(S(=O)(=O)N2CCCCC2)cc1` showed an inhibition of -0.8%.
`CCCCCCCCN1C(=O)[C@@H](CC(=O)N2CCN(C(=O)OCC)CC2)C[C@@]2(C(=O)OC)C1=C[C@H](C1CCCC1)O[C@@H]2C` was tested, and the inhibition was -10.4%.
For `O=C(CCN1CCN(c2ccccc2)CC1)NNC(=S)Nc1ccccc1`, the inhibition was -13.7%.
`COc1cccc(-c2cc(CNC(=O)[C@@H](Cc3ccccc3)NC(=O)[C@H]3O[C@@H](n4cnc(C(N)=O)n4)[C@H](O)[C@@H]3O)no2)c1` was tested, and the inhibition was -23.1%.
For `COc1cccc(CNc2nc(NCc3cccs3)nc3ccsc23)c1`, the inhibition was 76.6% (active).
In the case of `COc1ccc(N(CC(=O)N/N=C/c2cccs2)S(=O)(=O)c2ccc(OC)c(OC)c2)cc1`, the inhibition is reported as 69.2% (active).
For `CCOc1ccc(CCN2C(=O)C(=O)N([C@@H](Cc3ccc(O)cc3)CN3CCC[C@H]3CN3C(=O)C(=O)NC[C@@H]3CC(C)C)C[C@@H]2Cc2ccccc2)cc1`, the inhibition was -8.01%.
For `O=C(NCCN1CCOCC1)c1ccccc1N1C(=O)[C@@H]2Cc3c([nH]c4ccccc34)C(c3cccc(Cl)c3)N2C1=O` (some centres not stated), the inhibition was 68.8% (active).
`N#Cc1ccc(-c2nc3cc(C#N)c(C#N)cc3nc2-c2ccccc2)cc1C#N` gave an inhibition of -9.51%.
In the case of `COc1ccc(/C=C/C(=O)c2c(O)cc(OC)cc2OC)cc1`, the inhibition is reported as 1.09%.
`O=C(O)C1CCCN1S(=O)(=O)c1ccc(Br)cc1` (configuration not stated) showed an inhibition of -6.42%.
With `S=C(Nc1ccc(Br)cc1)NC1CCN(Cc2ccccc2)CC1` the inhibition was 51.4% (active).
`CC(=O)Nc1ccc(NC(=O)CS(=O)(=O)c2cn(CC(=O)N3CCCCC3)c3ccccc23)cc1` was tested, and the inhibition was -35.2%.
`COc1ccc(S(=O)(=O)N2CCOC2CNC(=O)C(=O)NCc2ccncc2)cc1C` (configuration not stated) showed an inhibition of -15.9%.
In the case of `COc1ccc(C(=O)NC2CCCc3c2cnn3-c2cccc(C)c2C)c(OC)n1` (configuration not stated), the inhibition is reported as 62.1% (active).
`COc1ccc(OC)c2[nH]c(=O)c(CCNC(=O)C(=O)c3c[nH]c4ccccc34)cc12` was tested, and the inhibition was 64.7% (active).
Work on `CSc1ncccc1C(=O)N1CCCC(Nc2ccc(F)c(F)c2)C1` (configuration not stated) yielded an inhibition of 4.84%.
Work on `Cc1cc(/C=N/NC(=O)CC2(C)OCCO2)c(C)n1-c1ccc(Cl)c(Cl)c1` yielded an inhibition of -4.93%.
`Cc1cc(OCCCN2CCN(Cc3ccccc3)CC2)ccc1[N+](=O)[O-]` showed an inhibition of -20.9%.
Compound `COC(=O)c1ccc(CN2C(=O)[C@]3(OCCC=C[C@H]3C)c3c(Br)cccc32)cc1` has an inhibition of -17.5%.
`COc1ccc(C(=O)OC(C)C(=O)NC2CCCC2)cc1S(=O)(=O)N1CCOCC1` (configuration not stated) was tested, and the inhibition was -9.55%.
For `CC(=O)N1Cc2cc(C(=O)NCc3cccc(F)c3)nc(-c3cccc(C4=CCCC4)c3)c2[C@H]1CCO`, the inhibition was -5.18%.
`O=C(Nc1ccccc1)C1CC(=O)n2c(nc3ccccc32)N1` (configuration not stated) gave an inhibition of -8.36%.
Work on `COc1cccc(-c2cnc3c(NC(C)=O)cc(-c4cccc(NC(C)=O)c4)cn23)c1` yielded an inhibition of 33.8%.
`CCC(C(=O)OCC(=O)Nc1ccccc1-c1ccccc1)c1ccccc1` (configuration not stated) gave an inhibition of 36.7%.
For `O=C(Nc1ccc(C2CC2(Cl)Cl)cc1)c1cccc([N+](=O)[O-])c1` (configuration not stated), the inhibition was 49.6% (active).
`O=C(N[C@H]1CC[C@H](CC(=O)N2CCCCC2)O[C@@H]1CO)c1cccc(F)c1` gave an inhibition of 4.76%.
With `CCC(c1nnnn1Cc1ccco1)N(CCc1ccccc1)Cc1cc2cccc(C)c2[nH]c1=O` (configuration not stated) the inhibition was -1.4%.
`N/C(=N\c1nc2ccccc2o1)NC(=O)C(Cc1ccccc1)N1C(=O)c2ccccc2C1=O` (configuration not stated) was tested, and the inhibition was 49% (active).
